TPT1 inh: Candida albicans TPT1 enzyme inhibitors, primary screen, biochemical, fluorescence polarization | tRNA 2'-phosphotransferase TPT1 (Candida albicans SC5314) | recombinant caTPT1, FP RNA substrate dephosphorylation | inhibition, % at 5 µM | actives 0.81% (n = 300,000) | AID 1962, 2009;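 active = inhibition above the mean of all tested compounds plus 3 SD, set per screening campaign, cut at about 24% in these data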;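 also: plate controls were DMSO alone for no effect and ferristatin control at 100 nM for full effect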
NadD inh: inhibitors of S. aureus NadD, primary screen, biochemical, colorimetric, uHTS | Nicotinate-nucleotide adenylyltransferase NadD (Staphylococcus aureus N315) | purified NadD enzyme, colorimetric absorbance read-out | inhibition, % at 20 µM | actives 0.78% (n = 360,000) | AID 602399, 2012; in the data active = inhibition above about 26%
CSN inh: inhibitors of CSN-mediated cullin deneddylation, primary screen, biochemical, fluorescence polarization, uHTS | COP9 signalosome complex subunit 5 (Homo sapiens), Q92905 | Purified CSN, SCF-Nedd8-OG deneddylation | inhibition, % at 12.5 µM | actives 0.38% (n = 360,000);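 active = pattern-corrected inhibition above about 35%, with an unprinted fluorescence ratio check between 0.5 and 1.5, limit read from the data, passing the limit was not always enough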;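 also: 0% = enzyme with substrate and 100% = substrate without enzyme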
Target sequence (Q92905 whole entry, looked up, one chain of several): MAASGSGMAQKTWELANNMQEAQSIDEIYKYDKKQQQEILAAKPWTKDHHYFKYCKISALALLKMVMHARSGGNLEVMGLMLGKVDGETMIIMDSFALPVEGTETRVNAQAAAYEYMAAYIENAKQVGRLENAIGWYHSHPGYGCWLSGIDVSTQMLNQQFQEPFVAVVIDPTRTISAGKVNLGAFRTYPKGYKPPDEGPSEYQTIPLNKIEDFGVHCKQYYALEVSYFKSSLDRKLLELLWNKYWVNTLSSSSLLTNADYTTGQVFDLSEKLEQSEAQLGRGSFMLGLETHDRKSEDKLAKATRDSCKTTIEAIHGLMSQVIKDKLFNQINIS
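Assay system: HEK293T-derived human Csn5 enzyme; quantity: 0.24 nM enzyme; medium: Tris/NaCl/DTT buffer, pH 7.5; also added: substrate SCFSkp2-Nedd8OG, 10 nM; doses: 12.5 µM compound; schedule: 90 min reaction at room temperature; signal: FP; read-out: % inhibition of substrate cleavage by Csn5; benchmarks: substrate-only high control, full reaction low control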
HNF4A DNA FP: change in binding of human HNF4A to DNA, primary screen, biochemical, fluorescence polarization, FITC-DNA; actives 0.3% (n = 360,000); Hepatocyte nuclear factor 4-alpha (Homo sapiens), P41235; activity change, % at 10 µM; 1 h; in the data active = activity change above about 30%, passing the limit was not always enough
Rpn11 inh: Rpn11 (PSMD14) deubiquitinase inhibitors, primary screen, biochemical, fluorescence polarization, uHTS | 26S proteasome non-ATPase regulatory subunit 14 (Homo sapiens), O00487 | human 26S proteasome, Ub4-pepOG fluorescence polarization; 20S core pre-blocked with epoxomicin | inhibition, % at 20 µM | actives 0.59% (n = 360,000) | AID 588493, 2011;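 active = inhibition at 20 µM, scaled to each plate's controls, above about 33%, limit read from the data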
Target sequence (O00487 whole entry, looked up): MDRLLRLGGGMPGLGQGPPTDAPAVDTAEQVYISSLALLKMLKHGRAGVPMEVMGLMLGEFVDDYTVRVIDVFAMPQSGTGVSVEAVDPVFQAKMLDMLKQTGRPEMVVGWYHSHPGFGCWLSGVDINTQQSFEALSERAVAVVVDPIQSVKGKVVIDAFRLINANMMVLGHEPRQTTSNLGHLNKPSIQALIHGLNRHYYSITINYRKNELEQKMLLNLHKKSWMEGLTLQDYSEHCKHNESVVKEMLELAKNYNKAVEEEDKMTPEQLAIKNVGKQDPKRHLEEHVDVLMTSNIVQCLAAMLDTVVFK
PP1 counter: PP1-alpha phosphatase inhibitors, primary screen, counter-screen for PP5 inhibitor project, biochemical, fluorescence, OMFP substrate, single point; actives 0.9% (n = 320,000); purified PP1alpha; inhibition, % at 6.7 µM; Serine/threonine-protein phosphatase PP1-alpha catalytic subunit (Homo sapiens), P62136;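 active = inhibition above the mean inhibition of all tested compounds plus 3 SD, computed separately for each screening campaign, cut at about 15% in these data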
TPT1 inh confirm: Candida albicans TPT1 inhibitors, confirmation, biochemical, fluorescence polarization, triplicate | AID 2149, 2009 | shares compounds with TPT1 inh | actives 74% (n = 2,400) | inhibition, % at 5 µM | recombinant caTPT1, RNase T1 coupled;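 active = inhibition above the primary screen limit, the mean inhibition of all tested compounds plus 3 SD, cut at about 25% in these data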
RNase T1 inh: RNase T1 inhibitors, counter-screen for TPT1 inhibitor project, biochemical, fluorescence polarization. shares compounds with TPT1 inh. RNase T1 cleavage, 1536-well. inhibition, % at 5 µM. actives 83% (n = 2,400). AID 2153, 2009;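 active = inhibition above the solvent-only control well mean plus 3 SD, limit set per screening run, cut at about 23% in these data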;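 also: plate controls were DMSO wells with enzyme for no effect and wells without RNase T1 for full effect; inhibitors block cleavage so intact labeled substrate keeps polarization high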
PP1 inh confirm: PP1 phosphatase inhibitors, confirmation, biochemical, fluorescence, OMFP substrate, triplicate; shares compounds with PP1 counter; purified PP1alpha; inhibition, % at 6.7 µM; actives 52% (n = 1,900); AID 2358, 2010;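 active = mean PP1 inhibition above a set limit taken from the earlier primary screen, cut at about 15% in these data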
PP5 inh counter: PP5 phosphatase inhibition by PP1 hits, confirmation, counter-screen for PP1 inhibitor project, biochemical, fluorescence, triplicate. shares compounds with PP1 counter. purified PP5c, OMFP fluorescence. inhibition, % at 6.7 µM. actives 4% (n = 1,900);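 active = mean PP5 inhibition over triplicate wells above about 9.5% taken from the earlier PP1 screen, limit read from the data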
Rpn11 confirm: Rpn11 (PSMD14) deubiquitinase inhibitors, confirmation, biochemical, fluorescence polarization, single concentration; purified human 26S proteasome, Ub4-pepOG fluorescence polarization; proteasome pretreated with epoxomicin; shares compounds with Rpn11 inh; inhibition, % at 20 µM; actives 29% (n = 1,900); AID 602318, 2012
MMP-2 counter-1: MMP-2 enzyme inhibition, confirmation, counter-screen for RPN11 inhibitor project, biochemical, fluorescence, single concentration; AID 602330, 2012; actives 4% (n = 1,900); recombinant MMP-2, FRET peptide cleavage fluorescence; inhibition, % at 20 µM; shares compounds with Rpn11 inh;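 also: human MMP-2 activated beforehand with APMA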
Thrombin FP: bovine thrombin protease inhibition, confirmation, counter-screen for Rpn11 inhibitor project, biochemical, fluorescence polarization, single concentration. inhibition, % at 20 µM. actives 13% (n = 1,900). bovine thrombin cleavage of Ub4-pepOG. AID 602333, 2012. shares compounds with Rpn11 inh;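 active = mean inhibition at least 40% at 20 µM, or signal 3 deviations below plate average, so some actives read negative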;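 also: plate controls were thrombin with DMSO for no effect and buffer wells lacking thrombin for full effect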
CSN5 deneddyl: Csn5 deneddylation inhibitors, confirmation, biochemical, fluorescence polarization, single concentration, SCF-Nedd8OG substrate; shares compounds with CSN inh; Csn5 deneddylation of SCF-Nedd8OG, 90 min; inhibition, % at 16.6 µM; actives 62% (n = 540); AID 720654, 2013; in the data active = inhibition above about 50%;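 also: 0% = DMSO with enzyme and 100% = no enzyme wells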
MMP-2 counter-2: MMP-2 protease inhibition counter-screen, confirmation, counter-screen for CSN deneddylation inhibitor project, biochemical, fluorescence, single concentration; shares compounds with CSN inh; recombinant MMP-2, FRET substrate fluorescence, 60 min; inhibition, % at 16.6 µM; actives 33% (n = 540); AID 720655, 2013;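 active = corrected plate-normalized z-score of 5 or more, or -5 or less, or inhibition of 15% or more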;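 also: plate controls were DMSO wells with enzyme for no effect and buffer wells lacking MMP-2 for full effect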
Thrombin counter: counter-screen for CSN deneddylation inhibitors: bovine thrombin inhibition; shares compounds with CSN inh; bovine thrombin cleavage of Ub4-pepOG, fluorescence polarization; inhibition, % at 16.6 µM; actives 49% (n = 540); AID 720656;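 active = inhibition at or above a set limit, with a fluorescence interference ratio between 0.5 and a set maximum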
HNF4a DNA conf: change in HNF4A binding to DNA, retest, confirmation, biochemical, fluorescence polarization, FITC-DNA; shares compounds with HNF4A DNA FP; 1 h; activity change, % at 12.5 µM; actives 99% (n = 210); call rule not given here
* hit, by the source's call; · = not tested or not shown. In the library only some 2.7% were active in any assay of this set; here they are far more common. Rule as the data show it, unless noted: active = inhibition above about 40%; inactive = the rest.

SMILES	TPT1 inh	NadD inh	CSN inh	HNF4A DNA FP	Rpn11 inh	PP1 counter	PP1 inh confirm	PP5 inh counter	others
CCN1C(=O)C(=Cc2cc(C)n(C3CC3)c2C)C(=O)N(CC)C1=S	21	0	32	25	·	0	·	·
COC(=O)C1=C(c2c(C)noc2C)C[C@@H]2CC[C@H]1N2C(=O)NCCCOC(C)C	·	-2	2	0	-13	-3	·	·
O=C1c2ccccc2-n2nnnc2C2c3ccccc3-n3nncc3CN12 (centres undefined)	·	-6	1	-3	9	·	·	·
C=CCNC(=S)/N=C/c1c(O)[nH]c(=O)[nH]c1=O	26*	-1	9	12	16	-5	·	·	TPT1 inh confirm=14;RNase T1 inh=23*
CCCCN1C(=O)/C(=C/c2ccc(N(C)C)cc2)C(=O)N(Cc2ccco2)C1=O	150*	34*	132*	20	·	7	·	·	TPT1 inh confirm=110*;RNase T1 inh=116*;CSN5 deneddyl=86*;MMP-2 counter-2=4;Thrombin counter=14
COc1cc(/C=C/c2nc3ccccc3c(=O)n2-c2cccc(O)c2)ccc1O	34*	3	9	17	93*	-4	·	·	TPT1 inh confirm=50*;RNase T1 inh=54*;Rpn11 confirm=19;MMP-2 counter-1=26;Thrombin FP=19
C[C@H]1COc2cccc(N3CCN(C)CC3)c2S(=O)(=O)N1	·	-6	4	-2	·	·	·	·
O=C1NC(=O)N(Cc2ccccc2Cl)C(=O)/C1=C/N1CCOCC1	40*	3	30	37*	·	-2	·	·	TPT1 inh confirm=47*;RNase T1 inh=60*;HNF4a DNA conf=54*
O=C1NC(=S)N(c2ccccc2F)C(=O)/C1=C\c1cccs1	9	14	7	-2	5	-3	·	·
O=c1c(C=Nc2cccnc2Cl)c(O)n(CCCCl)c(=O)n1C1CCCCC1	63*	0	49*	28	·	-2	·	·	TPT1 inh confirm=86*;RNase T1 inh=99*
C=CC(=O)NCNC(=O)C=C	·	4	-3	3	-2	-5	·	·
Cc1ccc(N2CCNCC2C)cc1 (centres undefined)	·	-4	0	0	-3	·	·	·
CCN(CC)C(=O)c1ccc2c(c1)C1C(Cl)C(Sc3ccccc3[N+](=O)[O-])CC1C(C(=O)O)N2 (centres undefined)	-3	21	1	-37	-33	19*	2	2
Cc1ccccc1N1C(=O)NC(=O)/C(=C\c2cc(Br)c(N3CCOCC3)o2)C1=O	96*	1	103	135	·	1	·	·	TPT1 inh confirm=141*;RNase T1 inh=140*
COc1ccc(N=Nc2c(O)[nH]c(=S)[nH]c2=O)cc1	60*	-4	58*	80*	·	8	·	·	TPT1 inh confirm=55*;RNase T1 inh=70*;HNF4a DNA conf=118*
O=c1[nH]c(=S)[nH]c(O)c1N=Nc1cc(S(=O)(=O)Nc2ccc(Cl)cc2)ccc1Cl	·	26	-6	-4	-15	21*	25*	2
COc1ccc(C(C)=O)cc1Cc1c(O)[nH]c(=S)[nH]c1=O	-4	-6	-2	1	-5	-4	·	·
CCOc1ccc(N2C(=O)/C(=C\c3cccs3)C(=O)NC2=S)cc1	11	·	·	·	·	-1	·	·
Fc1ccc(CNCCc2ccc3c(c2)OCO3)cc1	-1	-6	-2	5	6	0	·	·
COc1ccc2c3c([nH]c2c1)C(C)NCC3 (centres undefined)	27*	15	31	42*	78*	-2	·	·	TPT1 inh confirm=2;RNase T1 inh=6;Rpn11 confirm=58*;MMP-2 counter-1=-8;Thrombin FP=48*;HNF4a DNA conf=55*
COc1ccc2[nH]c3c(c2c1)CCNC3C (centres undefined)	2	-5	-4	3	3	0	·	·
